Source: PubChem BioAssay AID652163 (Broad Institute, 2013)
Values joined by “and” are separate entries in the source; they are usually repeats but may differ in a detail not shown here. Equal entries are not always repeated. Screen size: about 360,000 compounds; about 500 (0.14%) were called active.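 How the source made its calls: active means mean inhibition of at least 70% across replicates, with every replicate also reaching that level; inconclusive means mean inhibition reaches 70% but some replicates fall short; inactive means mean inhibition below 70%.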 Shown is part of a subset that was picked to be rich in actives. The source holds several records for some structures; these can differ, active in one and inactive in another.

Each molecule was assayed against Protein S100-A4 (Homo sapiens) (UniProt P26447) (assay: human S100A4 protein-peptide interaction blockers – biochemical, fluorescence polarization, TAMRA-MyoIIA peptide, primary screen (AID 652163)). Conditions: at 10.7 µM, stronger effect = higher value.
Protein S100-A4 (Homo sapiens), sequence (P26447 whole entry, looked up): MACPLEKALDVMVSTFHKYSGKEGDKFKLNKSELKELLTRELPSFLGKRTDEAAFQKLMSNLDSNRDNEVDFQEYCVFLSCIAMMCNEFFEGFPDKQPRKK
Outline: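 Compound dosing: one dose per compound; test system: human S100A4 monomer with TAMRA-labelled myosin IIA peptide; probe or stimulus: TAMRA-labelled myosin IIA heavy-chain peptide probe, 5 nM; medium: HEPES buffer with Ca2+, pH 7.2; schedule: 5 min incubation before reading; benchmarks: neutral control DMSO, positive control TFP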
For `CO[C@H]1CN(C)C(=O)c2cc(NS(=O)(=O)c3ccc(C)cc3)ccc2OC[C@H](C)NC[C@H]1C`, the inhibition was 7.5% (inactive). In the case of `Cc1noc(C)c1NC(=O)Nc1ccc2c(c1)C(=O)N([C@H](C)CO)C[C@@H](C)[C@H](CN(C)S(=O)(=O)c1ccc(Cl)cc1)OCCCC[C@H](C)O2`, the inhibition is reported as -9.02% (inactive). In the case of `O=C(NC1CCCCC1)[C@@H]1[C@@H](CO)[C@@H]2Cn3c(cccc3=O)[C@@H]2N1C(=O)CC1CC1`, the inhibition is reported as 1.5% (inactive). `CCCN(C)C[C@@H]1Oc2cc(C#Cc3ccc(F)cc3)ccc2S(=O)(=O)N([C@H](C)CO)C[C@H]1C` was tested, and the inhibition was -10.2% (inactive). `COCC#Cc1ccc2c(c1)O[C@H](CN(C)CC1CC1)[C@H](C)CN([C@H](C)CO)S2(=O)=O` was tested, and the inhibition was 4.13% (inactive). In the case of `COC(=O)c1cc2c(c3c4ccccc4n(S(=O)(=O)c4cccc(C)c4)c13)C(=O)N(Cc1ccccc1)C2`, the inhibition is reported as -0.199% (inactive). With `C[C@@H]1CN([C@@H](C)CO)C(=O)c2cc(NC(=O)c3ccncc3)ccc2O[C@@H]1CN(C)Cc1ccncc1` the inhibition was 106% (active). In the case of `COc1ccc(S(=O)(=O)Nc2ccc3c(c2)C(=O)N([C@@H](C)CO)C[C@H](C)[C@H](CN(C)Cc2ccc4c(c2)OCO4)OCCCC[C@H](C)O3)cc1`, the inhibition is reported as -9.48% (inactive). With `Cc1cccc(S(=O)(=O)N2C[C@H]3[C@@H](c4ccccc42)[C@H](CO)N3Cc2ccc3c(c2)OCO3)c1` the inhibition was 7.88% (inactive). For `O=C(O)CSc1c2c(nc3cc(C(=O)Nc4cccc(C(F)(F)F)c4)ccc13)CCCC2`, the inhibition was 71.4% (active). With `O=C(C[C@H]1CC[C@H]2[C@@H](COC[C@@H](O)CN2C(=O)Nc2ccc(C(F)(F)F)cc2)O1)NC1Cc2ccccc2C1` the inhibition was 9.1% (inactive). In the case of `C[C@H]1CN([C@@H](C)CO)C(=O)CCCn2cc(nn2)CO[C@@H]1CN(C)S(=O)(=O)c1cccs1`, the inhibition is reported as 1.44% (inactive) and -0.084% (inactive). In the case of `O=C(C[C@@H]1CC[C@@H]2[C@H](COC[C@@H](O)CN2S(=O)(=O)c2ccccc2)O1)NCC1CCCCC1`, the inhibition is reported as -4.89% (inactive). In the case of `CN1C(=O)c2cc(NC(=O)C3CCCC3)ccc2OC[C@H]2O[C@H](CC(=O)NCc3ccccc3F)CC[C@H]21`, the inhibition is reported as -2.52% (inactive). With `N#C[C@@H]1[C@@H](c2ccccc2)[C@@H](CO)N1C(=O)c1cc(Cl)cc(Cl)c1` the inhibition was 3% (inactive). `CN1c2ccc([N+](=O)[O-])cc2C(C)(C)C12C=Cc1cc(C(=O)O)ccc1O2` (configuration not stated) was tested, and the inhibition was -14.5% (inactive). With `CC(C)NC(=O)N[C@@H]1CC[C@@H](CCNS(=O)(=O)Cc2ccccc2)O[C@@H]1CO` the inhibition was -2.44% (inactive). `COc1ccc2c(c1)C=CC1(O2)N(CCO)c2ccccc2C1(C)C` (configuration not stated) was tested, and the inhibition was 97.1% (active). `C[C@H]1CN([C@@H](C)CO)C(=O)c2cccc(NC(=O)c3cnccn3)c2O[C@H]1CN(C)S(=O)(=O)c1cn(C)cn1` was tested, and the inhibition was 2.47% (inactive). `C[C@H](CO)N1C[C@H](C)[C@@H](CN(C)Cc2ccncc2)Oc2cc(Br)ccc2S1(=O)=O` was tested, and the inhibition was -8.65% (inactive). In the case of `C[C@H](CO)N1C[C@H](C)[C@H](CN(C)S(=O)(=O)c2cccs2)OCCCC[C@H](C)Oc2ccc(NC(=O)CCCN(C)C)cc2C1=O`, the inhibition is reported as 1.4% (inactive). In the case of `Cc1noc(C)c1S(=O)(=O)N(C)C[C@@H]1OCCCC[C@H](C)Oc2ccc(NC(=O)NC3CCCCC3)cc2C(=O)N([C@@H](C)CO)C[C@H]1C`, the inhibition is reported as -8.81% (inactive). `C=CCN1C(=O)[C@]2(O[C@H](CCn3cc(CCO)nn3)[C@@H]([Si](C)(C)c3ccc(OC)cc3)[C@@H]2C)c2cc(N3CCOC3=O)ccc21` was tested, and the inhibition was 10.3% (inactive). For `Cn1c(=O)n(C)c2cc(S(=O)(=O)Nc3ccc(F)cc3)ccc21`, the inhibition was 0.871% (inactive). `CCCNC(=O)N[C@@H]1C=C[C@H](CC(=O)NC2CCC2)O[C@H]1CO` was tested, and the inhibition was 10% (inactive). For `C[C@H]1CN([C@@H](C)CO)C(=O)c2cccc(NC(=O)Nc3ccccc3)c2O[C@H]1CN(C)Cc1ccc(Oc2ccccc2)cc1`, the inhibition was -8.88% (inactive). In the case of `CC(C)C#Cc1ccc2c(c1)O[C@@H](CN(C)C(=O)NC(C)C)[C@H](C)CN([C@H](C)CO)S2(=O)=O`, the inhibition is reported as 106% (active). In the case of `CO[C@H]1CN(C)C(=O)c2ccc(NC(=O)Nc3ccc4c(c3)OCO4)cc2OC[C@H](C)NC[C@H]1C`, the inhibition is reported as 6.05% (inactive). `CO[C@H]1CN(C)C(=O)c2cc(NC(=O)C3CCC3)ccc2OC[C@H](C)N(C)C[C@H]1C` was tested, and the inhibition was 6.42% (inactive). In the case of `C[C@@H]1CN([C@H](C)CO)C(=O)c2cc(NC(=O)CCCCCC(=O)Nc3ccccc3N)ccc2O[C@H]1CN(C)C(=O)Nc1ccc(C(F)(F)F)cc1`, the inhibition is reported as -13% (inactive). In the case of `C[C@H](CO)N1C[C@H](C)[C@@H](CN(C)C(=O)Nc2ccccc2)Oc2ncc(C3=CCCC3)cc2C1=O`, the inhibition is reported as 2.15% (inactive). In the case of `CCCNC(=O)[C@@H]1[C@@H](CO)[C@@H]2Cn3c(cccc3=O)[C@H]1N2C(=O)C1CCC1`, the inhibition is reported as 6.67% (inactive). With `C[C@H]1CN([C@@H](C)CO)C(=O)c2cccc(NC(=O)c3ccncc3)c2O[C@@H]1CN(C)C` the inhibition was 1.35% (inactive). With `O=C(C[C@@H]1C=C[C@@H](NS(=O)(=O)c2ccccc2)[C@H](CO)O1)N1CCN(c2ccccc2)CC1` the inhibition was 8.62% (inactive). With `C[C@H]1CCCCO[C@@H](CN(C)C(=O)C2CCCCC2)[C@@H](C)CN([C@@H](C)CO)C(=O)c2cc(NS(=O)(=O)c3cccs3)ccc2O1` the inhibition was -3.65% (inactive). `COc1cccc(C(=O)Nc2ccc3c(c2)OC[C@H](C)NC[C@H](C)[C@H](OC)CN(C)C3=O)c1` was tested, and the inhibition was -5.1% (inactive). For `CC(C)C#Cc1ccc2c(c1)O[C@@H](CN(C)C(=O)Nc1ccccc1)[C@H](C)CN([C@H](C)CO)S2(=O)=O`, the inhibition was 15.5% (inactive). `CN1CCN(C(=O)C[C@@H]2CC[C@@H]3[C@@H](COc4ccc(NC(=O)c5ccc(F)c(F)c5)cc4C(=O)N3C)O2)CC1` was tested, and the inhibition was -20.1% (inactive). For `C[C@@H]1CN([C@H](C)CO)C(=O)c2cc(NC(=O)c3ccncc3)ccc2O[C@H]1CN(C)Cc1ccc(Oc2ccccc2)cc1`, the inhibition was 1.42% (inactive). With `COc1ccc(S(=O)(=O)N(C)C[C@H]2Oc3ccc(NC(=O)Nc4c(C)noc4C)cc3C(=O)N([C@@H](C)CO)C[C@@H]2C)cc1` the inhibition was -9.31% (inactive). `Cc1ccc(S(=O)(=O)N[C@@H]2CC[C@@H](CCn3cc(C4CC4)nn3)O[C@@H]2CO)cc1` was tested, and the inhibition was 1.11% (inactive). For `CCn1c(=S)[nH]c2cc(S(=O)(=O)N3CCOCC3)ccc21`, the inhibition was -2.43% (inactive). `COc1cccc(CC2(CO)CCCN(CC3=Cc4cc(OC)ccc4OC3)C2)c1` (configuration not stated) was tested, and the inhibition was -14.5% (inactive). For `CN(C)CC(=O)N[C@H]1CC[C@@H](CCNC(=O)C2CCCC2)O[C@@H]1CO`, the inhibition was 4.07% (inactive). `CN1CCN(C(=O)C[C@H]2CC[C@H]3[C@@H](COC[C@H](O)CN3C(=O)c3ccc(F)cc3)O2)CC1` was tested, and the inhibition was -6.97% (inactive). With `CCC(=O)N1CC2(CN(Cc3ccc(Cl)cc3)C2)c2c([nH]c3cc(OC)ccc23)[C@@H]1CO` the inhibition was -4.36% (inactive). `N#C[C@@H]1[C@@H](c2ccc(-c3ccccc3)cc2)[C@@H](CO)N1C(=O)Cc1ccccc1` was tested, and the inhibition was 9.02% (inactive). `O=C(Nc1nccs1)[C@@H]1[C@@H](CO)[C@@H]2Cn3c(ccc(-c4cccnc4)c3=O)[C@@H]2N1CC1CC1` was tested, and the inhibition was 5.29% (inactive). `O=C(Nc1ccc(F)cc1)N1C[C@H]2[C@@H](c3ccccc31)[C@@H](CO)N2Cc1cocn1` was tested, and the inhibition was -2.03% (inactive). For `Cc1noc(C)c1S(=O)(=O)N(C)C[C@H]1OCCCC[C@H](C)Oc2ccc(NS(=O)(=O)c3ccccc3)cc2C(=O)N([C@H](C)CO)C[C@@H]1C`, the inhibition was 106% (active). For `O=C([C@H]1N[C@H]2c3ccc(-c4ccccc4)c(=O)n3C[C@H]2[C@@H]1CO)N1CCOCC1`, the inhibition was -1.77% (inactive). With `C[C@@H]1CN([C@@H](C)CO)C(=O)c2cccc(NC(=O)Nc3ccccc3)c2O[C@H]1CN(C)Cc1ccccc1` the inhibition was -2.48% (inactive). `C[C@@H]1CN([C@H](C)CO)C(=O)CCCn2cc(nn2)CO[C@H]1CN(C)S(C)(=O)=O` was tested, and the inhibition was -42.7% (inactive) and 116% (active) and -0.12% (inactive). With `CCOc1ccc(N(CC(=O)NCCc2ccc(F)cc2)S(=O)(=O)c2ccccc2)cc1` the inhibition was -1.04% (inactive). For `COc1ccc(CN(C)C[C@H]2Oc3ccc(NS(=O)(=O)c4ccc(C)cc4)cc3C(=O)N([C@@H](C)CO)C[C@H]2C)cc1`, the inhibition was -4.3% (inactive). `O=C(NCC1CC1)[C@@H]1[C@@H](CO)[C@@H]2Cn3c(ccc(-c4ccncc4)c3=O)[C@H]1N2Cc1nccs1` was tested, and the inhibition was 5.95% (inactive). `O=C([C@@H]1[C@@H](CO)[C@@H]2Cn3c(ccc(-c4ccccc4F)c3=O)[C@H]1N2C(=O)C1CCC1)N1CCCCC1` was tested, and the inhibition was 3.88% (inactive). `C[C@@H]1CCCCO[C@H](CN(C)C(=O)c2ccccc2)[C@H](C)CN([C@@H](C)CO)C(=O)c2cc(NC(=O)Nc3ccc4c(c3)OCO4)ccc2O1` was tested, and the inhibition was -5.3% (inactive). In the case of `C/C=C/c1ccc([C@H]2[C@@H](CO)N[C@@H]2CN(CC)C(=O)CN2CCOCC2)cc1`, the inhibition is reported as -4.11% (inactive). For `CC(C)CC#Cc1ccc([C@@H]2[C@@H](CO)N3C(=O)CN(C(=O)Nc4ccc(F)cc4)C[C@H]23)cc1`, the inhibition was -1.01% (inactive). In the case of `CCC(=O)Nc1ccc2c(c1)C(=O)N(C)C[C@H](OC)[C@@H](C)CN(C(=O)c1cnccn1)[C@@H](C)CO2`, the inhibition is reported as 10.3% (inactive). In the case of `C[C@H]1CN([C@@H](C)CO)C(=O)CCCn2cc(nn2)CO[C@H]1CN(C)S(=O)(=O)c1ccc2ccccc2c1`, the inhibition is reported as 1.04% (inactive).
